Screening results deposited in PubChem BioAssay by several laboratories.
Hits are enriched below; roughly 2.6% of the tested compounds scored in any of these assays.
CHT PAM – CHT positive allosteric modulators, primary screen, cell-based, membrane potential dye, choline EC20 | High affinity choline transporter 1 (Homo sapiens), Q9GZV3 | CHT-expressing cells; stronger effect = higher value; LV-AA mutant CHT in HEK293 cells | B-score at 10 µM | 310,000 compounds, 0.49% hits;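 active = initial fluorescence not abnormally high and integrated response B-score, plate-corrected, over 3 SD above library mean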
KCC2 mod – KCC2 cotransporter modulators, thallium flux, primary screen, cell-based, HEK293 KCC2, FluoZin-2 fluorescence, MLSMR; Solute carrier family 12 member 5 (Homo sapiens), Q9H2X9; KCC2 cells, thallium flux FluoZin-2 fluorescence; B-score of Tl+ flux slope (higher = more flux/activation; lower = inhibition) at 10 µM; 190,000 compounds, 2.2% hits; AID 1456, 2008;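 active = thallium flux slope and its plate-corrected score both differing from the plate sample mean at a set confidence after two filtering rounds, in either direction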;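 note: slope of fluorescence scaled to starting intensity during 10 to 20 s after thallium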
Target sequence (Q9H2X9 whole entry, looked up): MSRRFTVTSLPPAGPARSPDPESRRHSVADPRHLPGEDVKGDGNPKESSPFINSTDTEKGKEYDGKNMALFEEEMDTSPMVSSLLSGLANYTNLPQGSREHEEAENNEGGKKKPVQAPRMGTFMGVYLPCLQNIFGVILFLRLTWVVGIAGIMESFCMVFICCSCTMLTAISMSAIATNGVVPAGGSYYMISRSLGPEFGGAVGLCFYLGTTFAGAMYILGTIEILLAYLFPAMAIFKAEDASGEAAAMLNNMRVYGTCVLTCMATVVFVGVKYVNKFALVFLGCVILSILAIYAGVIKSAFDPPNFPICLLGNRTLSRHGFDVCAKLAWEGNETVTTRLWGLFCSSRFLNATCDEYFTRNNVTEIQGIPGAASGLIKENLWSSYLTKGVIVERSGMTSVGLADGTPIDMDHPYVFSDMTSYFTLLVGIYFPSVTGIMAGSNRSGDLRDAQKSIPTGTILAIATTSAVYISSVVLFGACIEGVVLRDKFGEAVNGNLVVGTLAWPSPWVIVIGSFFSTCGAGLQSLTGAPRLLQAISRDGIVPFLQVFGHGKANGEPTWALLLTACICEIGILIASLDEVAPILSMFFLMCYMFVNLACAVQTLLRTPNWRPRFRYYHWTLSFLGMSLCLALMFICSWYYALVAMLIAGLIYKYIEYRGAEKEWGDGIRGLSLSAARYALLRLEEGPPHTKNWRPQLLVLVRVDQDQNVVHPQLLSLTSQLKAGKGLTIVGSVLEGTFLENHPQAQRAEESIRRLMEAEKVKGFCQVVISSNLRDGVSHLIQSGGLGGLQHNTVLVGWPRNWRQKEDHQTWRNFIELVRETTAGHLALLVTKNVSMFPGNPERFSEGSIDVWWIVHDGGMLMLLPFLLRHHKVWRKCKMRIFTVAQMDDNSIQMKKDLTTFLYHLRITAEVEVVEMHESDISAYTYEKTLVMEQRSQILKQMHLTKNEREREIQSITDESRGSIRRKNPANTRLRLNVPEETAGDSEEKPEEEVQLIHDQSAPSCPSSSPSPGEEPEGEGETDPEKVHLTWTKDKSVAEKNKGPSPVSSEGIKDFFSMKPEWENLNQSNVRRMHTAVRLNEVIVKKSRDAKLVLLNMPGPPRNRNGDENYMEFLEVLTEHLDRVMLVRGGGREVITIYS
Rad51 HR inh – human RAD51 strand exchange inhibitors, primary screen, biochemical, fluorescence; 200,000 compounds, 0.085% hits; DNA repair protein RAD51 homolog 1 (Homo sapiens), Q06609; AID 1385, 2008; hRad51 DNA strand exchange, fluorescence dequenching; inhibition, % at 10 µM;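 active = inhibition above 40% at the single screening dose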
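Test system: preformed human Rad51 ssDNA filaments. Compound dosing: single dose, 10 µM final compound. Incubation: filaments 15 min 37 °C, then compound 30 min. Technique: FRET fluorescence dequenching, excitation 485 nm, emission 520 nm. Read-out basis: percent inhibition from fluorescence, normalised to plate control and blank means. Benchmarks: plate controls and plate blanks.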
CHT block – inhibitors of human choline transporter CHT | High affinity choline transporter 1 (Homo sapiens), Q9GZV3 | B-score at 10 µM | AID 488975, 2010 | 310,000 compounds, 0.86% hits | CHT-expressing cells, membrane potential dye, choline response; stronger effect = lower value;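 active = B-score over 3 SD under the library average, and starting fluorescence ratio not unusually high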;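 note: choline stimulus applied at its EC90 after an EC20 pre-addition; B-score computed on integrated fluorescence ratio after choline addition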
Large screens that a line does not name were inactive.

Cn1ncc2cc(NC(=S)NC(=O)c3ccccc3)ccc21	KCC2 mod 4.2
Cc1ccc(=O)n(C(C(=O)NCc2ccco2)C(=O)c2ccc(F)cc2)c1 (stereo not drawn)	none
CCC1=NN(C(=O)c2ccc(Cl)cc2)C(O)(c2ccccc2)C1 (stereo not drawn)	none (no result: KCC2 mod, Rad51 HR inh)
Cc1ccc(-c2nc3ncccn3c2Nc2ccc3c(c2)OCCO3)o1	none
Cc1ccccc1C(=O)Nc1nc(=S)ss1	KCC2 mod 11
CON(C)c1nc(OCC#N)nc(N(C)C)n1	none (no result: Rad51 HR inh)
C/C(N)=C(/C#N)C(=O)COC(=O)CCC1CCCC1	none (no result: KCC2 mod)
COC(=O)C1=NN(C(=O)c2ccc(Cl)cc2)C(O)(c2ccccc2)C1 (stereo not drawn)	KCC2 mod 17
O=C(Cc1ccc(Cl)cc1)NCCS(=O)c1ccc(Cl)cc1 (stereo not drawn)	Rad51 HR inh 130
CC(C)(C)Nc1nc2cc([N+](=O)[O-])ccc2o1	none
Cc1ccc(-n2c(C)cc(=O)cc2C)cc1[N+](=O)[O-]	CHT block -8.3 (no result: KCC2 mod, Rad51 HR inh)
CCOC(=O)N1CCC(NC(=O)CCC(=O)N2CC(C)Oc3ccc(Cl)cc32)CC1 (stereo not drawn)	none (no result: KCC2 mod)
CC(Oc1ccc(Br)cc1)C(=O)Nc1ccc(S(=O)(=O)N(C)C2CCN(C)CC2)cc1 (stereo not drawn)	CHT PAM 7.1 (no result: KCC2 mod, Rad51 HR inh)
O=C(NC(=S)Nc1ccc(N2CCCCC2)cc1)c1ccco1	KCC2 mod 72
Cc1[nH]c2ccccc2c1C(O)CN1CCN(c2cccc(C(F)(F)F)c2)CC1 (stereo not drawn)	CHT block -8.7 (no result: KCC2 mod)
N#C/C(=C/c1ccc2c(c1)OCO2)C(=O)Nc1ccc(O)cc1	none
C=CCN=c1scc(-c2ccccc2)n1/N=C/c1ccccn1	KCC2 mod -4.1
CN(C)S(=O)(=O)c1cccc(NC(=S)N/N=C/c2ccc(O)c(O)c2O)c1	none (no result: CHT PAM, CHT block)
CC(C)CCCC(C)CCOC(=O)CN1CCCC1 (stereo not drawn)	none
CCCN1C(=O)c2ccccc2NC1c1ccc(Cl)c(Cl)c1 (stereo not drawn)	CHT PAM 7.3 (no result: KCC2 mod, Rad51 HR inh)
COCCn1c(N/N=C(C)/C=C/c2ccccc2)nc2c1c(=O)[nH]c(=O)n2C	none
CC1CCCC(n2c(=S)[nH]c3ccccc3c2=O)C1C (stereo not drawn)	KCC2 mod 29
COc1ccc2c(c1)C(SCC(=O)NCCc1ccccc1)CC(C)(C)O2 (stereo not drawn)	CHT block -6.4 (no result: Rad51 HR inh)
COCCNC(=S)N/N=C(\C)c1ccc(OC(F)F)cc1	none
CCN(CC)c1cnn(C/C(=N\OC)c2ccc(Cl)cc2)c(=O)c1Br	KCC2 mod -3.7
Cc1ccccc1C(=O)N/N=C/c1ccccn1	none
COC(=O)c1c(NC(=S)Nc2ccc(F)cc2[N+](=O)[O-])sc2c1CCCCC2	KCC2 mod 20
COc1ccc(S(=O)(=O)N2CCC(C(=O)NCCc3c[nH]c4ccccc34)CC2)cc1	none (no result: KCC2 mod, Rad51 HR inh)
CC(=O)c1cccc(NC(=O)C2C3C=CC(C3=C(c3ccccc3)c3ccccc3)C2C(=O)O)c1 (stereo not drawn)	none
CC(C)c1ccc(C(CC(=O)O)NC(=O)c2cccs2)cc1 (stereo not drawn)	none
O=c1[nH]c2c(c(=O)[nH]1)CCC2	none
Cn1cc(NC(=O)c2cc(NC(=O)c3cc(NC=O)cn3C)cn2C)cc1C(=O)NCCC(=N)N	Rad51 HR inh 48 (no result: CHT PAM, CHT block)
S=C1CCSc2ccc(Cl)cc2N1	KCC2 mod 9.8 (no result: CHT PAM, Rad51 HR inh, CHT block)
CC(C)c1ccc(-c2csc3ncnc(N4CCN(C)CC4)c23)cc1	CHT block -11 (no result: KCC2 mod, Rad51 HR inh)
O=C([O-])c1cc(-c2ccccc2)cc(-c2ccccc2)[n+]1Cc1ccccc1	CHT PAM 6.8 (no result: KCC2 mod, Rad51 HR inh)
COc1ccc(CN2CCC(=O)N([C@H](CO)CC(C)C)CC2)cc1	none (no result: KCC2 mod, Rad51 HR inh)
O=C(O)c1cccc(S(=O)(=O)N2CCSCC2)c1	none
CCOC(=O)C1=NN(C(=O)c2ccc(C)cc2)C(O)(c2ccc(Cl)cc2)C1 (stereo not drawn)	KCC2 mod 121
O=c1c2ccccc2[nH]c(=S)n1C1CCCCC1	KCC2 mod 69
CC(C)(C)c1ccc(C(=O)NCC(=O)N2CCC3(CC2)NCCc2[nH]cnc23)cc1	none (no result: KCC2 mod, Rad51 HR inh)
COc1ccccc1NS(=O)(=O)c1ccc(O)c(NC(=S)NCC2CCCO2)c1 (stereo not drawn)	none (no result: Rad51 HR inh)
O=C(O)c1cc(NC(=O)c2cccc(C(=O)Nc3cc(C(=O)O)cc(C(=O)O)c3)c2)cc(C(=O)O)c1	none (no result: KCC2 mod, Rad51 HR inh)
COc1ccc(-n2ncc(C(=O)NC3CC3)c2C2CCN(C(=O)OC(C)(C)C)CC2)cc1	none (no result: KCC2 mod, Rad51 HR inh)
CC1CCC(n2c(=S)[nH]c3ccccc3c2=O)CC1 (stereo not drawn)	KCC2 mod 30
COc1ccc(OC)c(-n2nnnc2SCC(=O)Nc2ccccc2OC)c1	none (no result: KCC2 mod, Rad51 HR inh)
CCc1nc2ccccc2c(C(=O)Nc2cccc(C)c2)c1C	none (no result: KCC2 mod, Rad51 HR inh)
COc1cccc2oc3cc(C#Cc4ccccn4)ccc3c(=O)c12	none (no result: KCC2 mod, Rad51 HR inh)
O=C(NCCc1csc(-c2ccccc2)n1)c1ccco1	none (no result: Rad51 HR inh)
COc1cccc(CC(=O)Nc2nc(-c3ccc(F)c(F)c3)cs2)c1	none (no result: KCC2 mod, Rad51 HR inh)
COc1cc(/C=N/n2cnnc2)ccc1OCC(=O)N1CCOCC1	CHT PAM 9.6 (no result: Rad51 HR inh)
COc1cc(C(=O)O)c2c(c1C)OC(=O)c1c(C)cc(O)c(C=O)c1O2	Rad51 HR inh 61 (no result: KCC2 mod)
C=CCNC(=O)C(=O)Nc1ccc2c(c1)N(S(=O)(=O)c1cccs1)CCC2	none (no result: KCC2 mod, Rad51 HR inh)
COc1ccc(C(=O)OCc2nc(N)nc(Nc3ccccc3C)n2)cc1OC	none (no result: Rad51 HR inh)
CCCCCOc1ccc(NC(=O)CSc2cccc3cccnc23)cc1	KCC2 mod 5.4
C=C(C)C1CC=C(C)/C(=N/NC(=S)Nc2ccccc2)C1 (stereo not drawn)	KCC2 mod 6.5
CCN=c1scc(-c2ccccc2)n1/N=C/c1ccccn1	KCC2 mod -3.8
COC(=O)c1c(NC(=O)c2ccccc2)sc(C(N)=O)c1C	none
CNC(=S)Nc1sc2c(c1C(=O)OC)CCC2	KCC2 mod 52 (no result: Rad51 HR inh)
CSC(=S)N/N=C/c1ccc(N(C)C)cc1	KCC2 mod 61
COc1cc(C(=O)Nc2ccc3c(c2)nc(C)n3C)cc(OC)c1OC	CHT PAM 6.5 (no result: KCC2 mod, Rad51 HR inh)
CCCOc1ccc(Oc2cc(C)nc(SC)n2)nn1	none
CCCCN(CCCC)C(=S)NC(=O)C(C)(C)C	KCC2 mod 38
O=c1c2ccc(Cl)cc2[nH]c(=S)n1CCC1=CCCCC1	KCC2 mod 37 (no result: Rad51 HR inh)
CC(C)Cn1c(=O)c(C2=NS(=O)(=O)c3ccccc3N2)c(O)c2ccccc21	KCC2 mod 8.8 (no result: CHT PAM, Rad51 HR inh, CHT block)
Cc1nc(N)nc(C)c1Cc1ccccc1	none
CNc1nc2c(N)ncnc2n1[C@H]1O[C@@H](CO)[C@H](O)[C@@H]1O	CHT block -7.6 (no result: KCC2 mod, Rad51 HR inh)
COc1cc(C2CC(=O)OC3=C2C(=O)CC(C)(C)C3)cc(OC)c1OC (stereo not drawn)	none (no result: Rad51 HR inh)
CCOc1ccc(S(=O)(=O)n2c([N+](=O)[O-])cnc2C)c(C)c1C	none (no result: KCC2 mod, Rad51 HR inh)
CCOc1ccc(-n2c3nc4ccccc4nc3c3c(=O)n(Cc4ccco4)cnc32)cc1	KCC2 mod 2.8 (no result: CHT PAM, Rad51 HR inh, CHT block)
CN1CCN(C(=O)/C(C#N)=C/c2ccc(OC(F)F)cc2)CC1	Rad51 HR inh 44 (no result: CHT PAM, CHT block)
O=C(Nc1nnc(-c2cccs2)o1)c1cccc(F)c1	KCC2 mod 26
